Experiment [1] concerns HepG2. Briefly: Antiproliferative activity against human HepG2 cells at 1 uM after 72 hrs by MTT assay realtive to control. Format: functional. The procedure, abridged: (§1)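 MTT assay in triplicate wells. Cells (2 × 10^3/well) were attached 24 h, then treated at 0.1, 1, 10, 50 or 100 µM for 24, 48 or 72 h. MTT added for 4 h, SDS solubilisation, absorbance at 570/650 nm. Inhibition = 1 − (OD treated − blank)/(OD control − blank). Reported as mean ± SD of three independent experiments.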

For experiment [2], the system named is HepG2. In words: Antiproliferative activity against human HepG2 cells at 50 uM after 72 hrs by MTT assay realtive to control. In kind it is functional. The procedure, abridged: as §1
For experiment [3], the system named is HepG2. Briefly: Antiproliferative activity against human HepG2 cells at 1 uM after 48 hrs by MTT assay realtive to control. Format: functional. The procedure, abridged:
as §1
Background: Tetrazolium dyes change colour on reduction, which living cells bring about.

Experiment [4] relates to A549. Briefly: Antiproliferative activity against human A549 cells at 10 uM after 24 hrs by MTT assay relative to control. Format: functional. In outline:
as §1

Experiment [5] has as its system A549. In words: Antiproliferative activity against human A549 cells at 100 uM after 48 hrs by MTT assay relative to control. In kind it is functional. In outline:
as §1

Experiment [6] has as its system HepG2. In words: Cytotoxicity against human HepG2 cells at 10 uM after 48 hrs by LDH release assay (reference value: 100%). In kind it is functional. The procedure, abridged: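 LDH release. HepG2 cells at 1.0 × 10^5/well were incubated 24 h at 37 °C, then treated at 2.5–40 µM for 48 h. Cells lysed with 2% lysate for 1 h gave the full-release (100%) reference; medium-only cells were the low control. LDH in the supernatant was measured per kit. Triplicates, three independent repeats.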

Experiment [7] has as its system HepG2. Briefly: Induction of apoptosis in human HepG2 cells assessed as viable cells at 10 uM after 48 hrs by Annexin V-FITC/propidium iodide double staining-based flow cytometry (reference value: 86.4%). Format: functional. To be noted: HepG2, 48 h, read-out: Activity.
Experiment [8] deals with HepG2. Briefly: Induction of apoptosis in human HepG2 cells assessed as early apoptotic cells at 2.5 uM after 48 hrs by Annexin V-FITC/propidium iodide double staining-based flow cytometry (reference value: 8.7%). In kind it is functional.
Experiment [9] has as its system HepG2. Briefly: Induction of apoptosis in human HepG2 cells after 48 hrs by AnnexinV-FITC/propidium iodide double staining-based flow cytometry. Format: functional, cell-based. (In flow cytometry, cells or beads pass a laser one at a time.)
Experiment [10] concerns HepG2. In words: Induction of apoptosis in human HepG2 cells assessed as intracellular free Ca2+ levels at 5 uM after 48 hrs by FL1 channel/FACS analysis (reference value: 14.2%). Format: functional. In outline: (§2)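 HepG2 seeded at 5.0 × 10^5 cells/mL, 24 h at 37 °C in 5% CO2, then treated 48 h (2.5–20 µM). Harvested cells were washed in ice-cold PBS and loaded with 4 µM Fluo-3/AM for 30 min. After trypsinizing, they were washed twice and resuspended in HEPES, and fluorescence was measured in the FL-1 channel by flow cytometry. Values are averages of at least three independent experiments.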

In experiment [11] the test system is HepG2. In words: Induction of apoptosis in human HepG2 cells assessed as intracellular free Ca2+ levels at 10 uM after 48 hrs by FL1 channel/FACS analysis (reference value: 14.2%). Format: functional. The procedure, abridged:
as §2

Experiment [12] relates to HepG2. Briefly: Induction of apoptosis in human HepG2 cells assessed as caspase-3 activity at 5 uM after 48 hrs by colorimetric assay relative to control. Format: functional. The procedure, abridged: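 After 48 h treatment, HepG2 were rinsed in ice-cold PBS and lysed 1–1.5 h on ice in buffer with 1% DTT. Lysate was spun at 10,000×g for 1 min at 4 °C; supernatant protein was measured by Bradford. Supernatant was mixed with 2× reaction buffer (1% DTT) plus caspase-3 chromogenic peptide substrate, held 4 h at 37 °C, and read at 405 nm.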

In experiment [13] the target is Epidermal growth factor receptor (Homo sapiens, UniProt P00533). As to conditions: HEK293, at 1 pM.

Our source for the Activity, viability and inhibition values is ChEMBL document CHEMBL4130355, “Development of a series of novel 4-anlinoquinazoline derivatives possessing quinazoline skeleton: Design, synthesis, EGFR kinase inhibitory efficacy, and evaluation of anticancer activities in vitro” (Eur J Med Chem, 2017).

Each structure is given as a SMILES string.

Chain of Epidermal growth factor receptor (P00533 whole entry): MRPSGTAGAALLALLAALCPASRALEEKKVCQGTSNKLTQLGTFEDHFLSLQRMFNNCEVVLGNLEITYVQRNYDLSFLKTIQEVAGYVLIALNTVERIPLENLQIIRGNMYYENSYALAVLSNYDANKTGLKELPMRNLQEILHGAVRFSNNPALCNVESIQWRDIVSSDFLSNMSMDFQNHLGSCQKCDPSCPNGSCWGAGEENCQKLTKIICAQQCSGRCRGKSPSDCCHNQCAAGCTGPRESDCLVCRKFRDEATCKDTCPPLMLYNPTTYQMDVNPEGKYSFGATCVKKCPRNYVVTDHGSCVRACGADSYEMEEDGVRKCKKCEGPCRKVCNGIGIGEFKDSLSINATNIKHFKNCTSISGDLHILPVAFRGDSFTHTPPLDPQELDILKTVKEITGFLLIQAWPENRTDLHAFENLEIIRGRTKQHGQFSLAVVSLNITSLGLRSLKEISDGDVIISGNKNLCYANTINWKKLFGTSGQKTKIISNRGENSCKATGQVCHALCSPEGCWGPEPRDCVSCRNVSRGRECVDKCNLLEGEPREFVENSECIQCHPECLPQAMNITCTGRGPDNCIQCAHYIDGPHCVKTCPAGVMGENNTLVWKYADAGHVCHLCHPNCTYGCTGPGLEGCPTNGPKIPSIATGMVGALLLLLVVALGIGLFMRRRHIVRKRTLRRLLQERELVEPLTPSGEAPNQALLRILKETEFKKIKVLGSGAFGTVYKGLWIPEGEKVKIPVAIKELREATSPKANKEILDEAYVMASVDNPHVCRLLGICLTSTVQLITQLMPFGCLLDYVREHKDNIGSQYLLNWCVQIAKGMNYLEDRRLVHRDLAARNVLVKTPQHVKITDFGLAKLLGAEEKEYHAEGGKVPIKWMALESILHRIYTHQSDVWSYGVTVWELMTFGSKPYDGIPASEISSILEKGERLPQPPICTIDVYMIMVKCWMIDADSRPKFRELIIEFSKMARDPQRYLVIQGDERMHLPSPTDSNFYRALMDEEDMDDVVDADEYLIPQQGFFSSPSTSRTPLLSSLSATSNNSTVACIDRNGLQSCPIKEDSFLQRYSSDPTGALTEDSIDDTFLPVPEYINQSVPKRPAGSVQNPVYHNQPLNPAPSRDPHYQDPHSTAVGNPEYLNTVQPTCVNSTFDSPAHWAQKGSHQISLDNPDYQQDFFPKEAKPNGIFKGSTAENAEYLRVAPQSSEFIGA

Take `COc1cc2c(Nc3ccc(C#N)cc3)ncnc2cc1OCCCN1CCC(c2ccccc2)CC1`: the Activity worked out at 13.7% in the experiment on HepG2 [1]; 96.5% in the experiment on HepG2 [2]; 8.6% with HepG2 [3]; 24.7% with A549 [4]; 91.4% with A549 [5]; 69.27% in the experiment with HepG2 [6]. Moreover, the Activity in the experiment on HepG2 [8] is 48.6%; in the experiment on HepG2 [9], “Dose-dependent effect”; with HepG2 [10], 43.2%; with HepG2 [11], 48.9%; in the experiment on HepG2 [12], 145%. Further, in the experiment on HepG2 [7], the viability at 10 µM was determined as 1.3%. Also, the inhibition (in general, the change of the read-out against control, counted positive when it falls) in experiment [13] stood at 16%.
